Assay [1] can be described thus: Her2 expression decrease, cell viability multiplex – SKBR3 breast tumor cells, AlphaScreen, ATP viability, primary screen (AID 461;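 active means Her2 level under about 52% in both replicate screens, with viability over 70% of control, limit read from the data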;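 on Her2 level: lower value means less Her2 protein in the cells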;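 on viability: percent of carrier control wells set as 100% viability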). Particulars: SKBR3 Her2 protein level, 18-24 h, measured here: SKBR3 viability, ATP luminescence, at 10 µM.
Assay [2] concerns the target Receptor tyrosine-protein kinase erbB-2 (Homo sapiens) (UniProt P04626). The description is as above. Particulars: 18-24 h, at 10 µM, stronger effect = lower value.
The nature of assay [3]: reduced viability of SK-BR-3 breast cancer cells – cell-based, 24 h, human, pilot screen (AID 572;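 active means viability at or below 10% of carrier control in both of two separate runs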;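 further: compound exposure lasted between 18 and 24 h rather than exactly 24 h; 100% = carrier-treated control wells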). Particulars: SK-BR-3 viability, CellTiter-Glo luminescence, at 10 µM, stronger effect = lower value. For orientation: In ATP-based viability assays light output follows the ATP content of the culture.
Assay [4] is described as follows: HUVEC growth inhibition – cell-based, human, primary screen (AID 575;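 active means viability at or below 30% in both replicate assays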;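 further: 100% = median of untreated cell wells with 0.1% DMSO on each plate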). Conditions: HUVEC proliferation, CellTiter-Glo luminescence, 72 h; at 10 µM; stronger effect = lower value. Put shortly: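 material = primary HUVEC, no more than 12 passages | input = 1250 cells per well | controls = vehicle and MePR control wells | measured by = CTG luminescence | times = 72 h compound incubation | format = collagen-coated 384-well format | read-out = % viability vs DMSO wells | doses = single 10 µM dose, 0.1% DMSO, from 5x medium stock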

A short description of assay [5]: H69AR cell proliferation blockers – human, duplicate replicates, primary screen (AID 580;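 active means viability at or under a set limit in both replicates, limit being median viability minus 3 SD, cut at about 48% in these data, passing the limit was not always enough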;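 further: 100% = mean luminescence of untreated wells and 0% = no signal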). Particulars: H69AR lung tumor cells viability, ATP luminescence, 72 h; at 10 µM; stronger effect = lower value.
Assay [6] is described as follows: MRP1 drug-resistance reversers in H69AR cells – cell-based, doxorubicin co-treatment, pilot screen (AID 601;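 active means viability loss from added drug above about 55%, and viability with drug at most 40%, in both replicates, limit read from the data, passing the limit was not always enough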). Particulars: CellTiter-Glo, 72 h, at 10 µM; for differential viability (reversal): stronger effect = higher value.
Assay [7] in a line: yeast transport mutant growth inhibition pilot in 384-well plates, post-Golgi transport modulator project (AID 636; in the data active means inhibition above about 31%). Conditions: absorbance 615 nm, about 18 h, stronger effect = higher value.
The nature of assay [8]: growth suppression of yeast trafficking mutant, preliminary HTS, modulators of trafficking downstream of Golgi apparatus project, 1536-format plate, OD 615 nm (AID 637). Particulars: yeast transport mutant growth, absorbance 615 nm, 18 h; stronger effect = higher value.
Setting [9] is: H69AR cells + 2 uM doxorubicin, measured here: viability with 2 uM doxorubicin, stronger effect = lower value.
The mark [10] stands for this setting: H69AR cells, compound alone cytotoxicity.

Calls of active or inactive are those of the source. Unless noted, no stated cut-off is given here; in the data, active means inhibition above about 30%; inactive means the rest.

One may read the viability as a read-out of living cells in per cent, often relative to untreated cells. Broadly, the inhibition is the drop in the measured response relative to a control, in per cent.

Sequence of Receptor tyrosine-protein kinase erbB-2 (Homo sapiens) (P04626 whole entry, looked up): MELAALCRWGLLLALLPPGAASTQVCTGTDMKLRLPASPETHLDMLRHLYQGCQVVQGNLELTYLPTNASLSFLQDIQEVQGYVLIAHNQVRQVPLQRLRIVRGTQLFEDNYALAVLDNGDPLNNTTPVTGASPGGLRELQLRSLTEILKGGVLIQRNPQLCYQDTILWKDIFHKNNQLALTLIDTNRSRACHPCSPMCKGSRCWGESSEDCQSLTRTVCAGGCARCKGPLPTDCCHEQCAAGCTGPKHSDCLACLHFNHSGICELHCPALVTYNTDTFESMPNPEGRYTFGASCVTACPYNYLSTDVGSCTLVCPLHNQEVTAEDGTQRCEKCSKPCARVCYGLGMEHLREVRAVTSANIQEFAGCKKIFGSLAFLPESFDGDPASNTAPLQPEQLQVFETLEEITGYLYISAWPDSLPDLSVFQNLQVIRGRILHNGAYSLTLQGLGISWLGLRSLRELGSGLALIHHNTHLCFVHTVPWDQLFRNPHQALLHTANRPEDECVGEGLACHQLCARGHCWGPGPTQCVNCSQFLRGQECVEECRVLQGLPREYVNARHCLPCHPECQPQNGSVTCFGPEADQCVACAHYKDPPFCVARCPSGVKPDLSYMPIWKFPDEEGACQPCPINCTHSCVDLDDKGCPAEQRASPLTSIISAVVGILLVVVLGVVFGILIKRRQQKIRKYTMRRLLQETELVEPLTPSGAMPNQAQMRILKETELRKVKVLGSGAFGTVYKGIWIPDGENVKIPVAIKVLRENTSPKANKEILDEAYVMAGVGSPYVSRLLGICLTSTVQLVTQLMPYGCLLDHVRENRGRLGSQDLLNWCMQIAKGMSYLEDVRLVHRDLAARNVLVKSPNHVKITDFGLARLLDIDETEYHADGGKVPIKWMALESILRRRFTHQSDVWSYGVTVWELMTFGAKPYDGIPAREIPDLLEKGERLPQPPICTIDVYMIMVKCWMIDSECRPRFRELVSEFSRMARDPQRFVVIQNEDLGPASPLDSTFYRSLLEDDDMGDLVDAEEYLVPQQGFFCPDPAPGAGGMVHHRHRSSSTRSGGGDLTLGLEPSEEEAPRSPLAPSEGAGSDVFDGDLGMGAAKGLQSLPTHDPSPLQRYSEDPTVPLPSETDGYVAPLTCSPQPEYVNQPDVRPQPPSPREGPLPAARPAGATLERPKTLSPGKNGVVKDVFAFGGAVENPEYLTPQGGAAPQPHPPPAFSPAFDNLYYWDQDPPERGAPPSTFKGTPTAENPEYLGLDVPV

With `O=C(Nc1ccc2snnc2c1)N1CCSCC1`, the viability is 108% in assay [1]; 108% (inactive) in assay [3]; 103% (inactive) in assay [4]; 98.9% (inactive) in assay [5]; 96.2% in assay [6] (setting [9]); 98.9% in assay [6] (setting [10]). For the same molecule, the Her2 level in assay [2] is 104% (inactive). In assay [6] (H69AR cells + 2 uM doxorubicin), the differential viability (reversal) was 2.63% (inactive). The inhibition in assay [7] is 0.77% (inactive); in assay [8], -0.5% (inactive).
`CCN(CC)S(=O)(=O)c1ccc(NC(=O)CN(c2cccc(F)c2)S(C)(=O)=O)cc1`: the viability was 96% in assay [1]; 96% (inactive) in assay [3]; 88.7% (inactive) in assay [4]; 92.5% (inactive) in assay [5]; 96.3% in assay [6] (setting [9]); 92.5% in assay [6] (setting [10]). Also, the Her2 level in assay [2] was 84.5% (inactive). In addition, in assay [6] (H69AR cells + 2 uM doxorubicin), the differential viability (reversal) was -3.88% (inactive). In addition, the inhibition in assay [7] is -4.29% (inactive); in assay [8] it was -0.33% (inactive).
For `CCSc1nnc(NC(=O)c2ccc(C)o2)s1`, the viability in assay [1] was 96.5%; in assay [3] it was 96.5% (inactive); in assay [4], 105% (inactive); in assay [5], 116% (inactive); in assay [6] (setting [9]), 97.4%; in assay [6] (setting [10]), 116%. In assay [2], the Her2 level was 98.5% (inactive). In addition, the differential viability (reversal) in assay [6] (H69AR cells + 2 uM doxorubicin) was 18.2% (inactive). Moreover, the inhibition was -4.13% (inactive) in assay [7] and -5.32% (inactive) in assay [8].
With `CCCCOC(=O)n1c(SCC(=O)N(CC)CC)nc2ccccc21`, the viability in assay [1] is 86%; in assay [3] it was 86% (inactive); in assay [4] it was 81.8% (inactive); in assay [5], 91.4% (inactive); in assay [6] (setting [9]), 89.6%; in assay [6] (setting [10]) it was 91.4%. The Her2 level in assay [2] is 97.5% (inactive). For the same molecule, in assay [6] (H69AR cells + 2 uM doxorubicin), the differential viability (reversal) was 1.75% (inactive). Further, the inhibition is -1.82% (inactive) in assay [7] and -4.29% (inactive) in assay [8].
With `C=CCN(C(=O)CNS(=O)(=O)c1ccccc1)C(C(=O)NCCOC)c1ccncc1` (stereo not given), the viability is 100% in assay [1]; 100% (inactive) in assay [3]; 97.6% (inactive) in assay [4]; 102% (inactive) in assay [5]; 96.3% in assay [6] (setting [9]); 102% in assay [6] (setting [10]). In addition, the Her2 level in assay [2] is 103% (inactive). Moreover, the differential viability (reversal) in assay [6] (H69AR cells + 2 uM doxorubicin) is 5.81% (inactive). The inhibition in assay [7] is -4.27% (inactive); in assay [8], -9.84% (inactive).
For the molecule `CCOc1ccc(Cc2nn[nH]n2)cc1`, the viability is 86.5% in assay [1]; 86.5% (inactive) in assay [3]; 108% (inactive) in assay [4]; 101% (inactive) in assay [5]; 96.3% in assay [6] (setting [9]); 101% in assay [6] (setting [10]). Also, in assay [2], the Her2 level was 84.5% (inactive). Further, in assay [6] (H69AR cells + 2 uM doxorubicin), the differential viability (reversal) was 5.14% (inactive). Besides, the inhibition in assay [7] was -5.89% (inactive); in assay [8], -3.49% (inactive).
With `Cc1cnc(C(=O)OCC(=O)Nc2ccc(Cl)cc2Cl)cn1`, the viability was 89.5% in assay [1]; 89.5% (inactive) in assay [3]; 90.5% (inactive) in assay [4]; 103% (inactive) in assay [5]; 86.3% in assay [6] (setting [9]); 103% in assay [6] (setting [10]). Besides, the Her2 level in assay [2] was 100% (inactive). Further, the differential viability (reversal) in assay [6] (H69AR cells + 2 uM doxorubicin) is 16.4% (inactive). Moreover, the figures for the inhibition in assay [7] and in assay [8] were -8.49% (inactive) and 2.38% (inactive), respectively.
On to `Cc1occc1-c1nnc(SCC(=O)N2CCc3ccccc32)o1`, for which the viability in assay [1] is 98.5%; in assay [3], 98.5% (inactive); in assay [4], 85.8% (inactive); in assay [5], 3.12% (active); in assay [6] (setting [9]), 2.5%; in assay [6] (setting [10]), 3.12%. In assay [2], the Her2 level was 82.5% (inactive). Also, the differential viability (reversal) in assay [6] (H69AR cells + 2 uM doxorubicin) is 0.62% (inactive). The inhibition in assay [7] was -3.01% (inactive); in assay [8] it was -3.02% (inactive).
For the molecule `O=S(=O)(NCC(c1cccnc1)N1CCN(c2ccccc2)CC1)c1cc(F)ccc1F` (stereo not given), the viability was 98.5% in assay [1]; 98.5% (inactive) in assay [3]; 81.5% (inactive) in assay [4]; 86.4% (inactive) in assay [5]; 94.7% in assay [6] (setting [9]); 86.4% in assay [6] (setting [10]). In assay [2], the Her2 level was 87% (inactive). In addition, the differential viability (reversal) in assay [6] (H69AR cells + 2 uM doxorubicin) was -8.3% (inactive). The values for the inhibition in assay [7] and in assay [8] were 5.19% (inactive) and 92% (active), respectively.
Consider `COc1ccc(S(=O)(=O)CCC(=O)O)cc1`, for which the viability in assay [1] is 96.5%; in assay [3], 96.5% (inactive); in assay [4] it was 93.7% (inactive); in assay [5], 106% (inactive); in assay [6] (setting [9]) it was 95.7%; in assay [6] (setting [10]), 106%. Moreover, the Her2 level in assay [2] is 83.5% (inactive). Besides, the differential viability (reversal) in assay [6] (H69AR cells + 2 uM doxorubicin) is 10.3% (inactive). Moreover, the inhibition was -4.05% (inactive) in assay [7] and 2.54% (inactive) in assay [8].
Turning to `CCN(CC)C(=O)CSc1nnc([C@@H](N)Cc2ccccc2)o1`, the viability in assay [1] was 82%; in assay [3] it was 82% (inactive); in assay [4], 98.5% (inactive); in assay [5], 98.2% (inactive); in assay [6] (setting [9]), 94.8%; in assay [6] (setting [10]) it was 98.2%. In addition, in assay [2], the Her2 level is 106% (inactive). The differential viability (reversal) in assay [6] (H69AR cells + 2 uM doxorubicin) was 3.4% (inactive). The inhibition in assay [7] is -1.87% (inactive); in assay [8], 35.4% (active).
As to `CC(=O)c1ccc(OCC(O)CN2CC(C)OC(C)C2)cc1` (stereo not given), the viability in assay [1] was 108%; in assay [3] it was 108% (inactive); in assay [4] it was 99.7% (inactive); in assay [5], 105% (inactive); in assay [6] (setting [9]) it was 91.3%; in assay [6] (setting [10]), 105%. In assay [2], the Her2 level is 80.5% (inactive). Moreover, the differential viability (reversal) in assay [6] (H69AR cells + 2 uM doxorubicin) is 14% (inactive). The inhibition is -5.19% (inactive) in assay [7] and 4.13% (inactive) in assay [8].
As to `Cn1c(=O)c2c(nc(SCC(=O)O)n2Cc2cccc(C(F)(F)F)c2)n(C)c1=O`, the viability was 97.5% in assay [1]; 97.5% (inactive) in assay [3]; 94.7% (inactive) in assay [4]; 95.6% (inactive) in assay [5]; 90.2% in assay [6] (setting [9]); 95.6% in assay [6] (setting [10]). In assay [2], the Her2 level was 84% (inactive). Besides, the differential viability (reversal) in assay [6] (H69AR cells + 2 uM doxorubicin) was 5.41% (inactive). In addition, the inhibition in assay [7] was -4.67% (inactive); in assay [8] it was 0.81% (inactive).
For the molecule `Cc1cccc2sc(NC(=O)CN(C)S(=O)(=O)c3cccs3)nc12`, the viability in assay [1] was 76.5%; in assay [3], 76.5% (inactive); in assay [4], 48.8% (inactive); in assay [5] it was 92% (inactive); in assay [6] (setting [9]) it was 92.5%; in assay [6] (setting [10]), 92%. The Her2 level in assay [2] is 125% (inactive). Further, in assay [6] (H69AR cells + 2 uM doxorubicin), the differential viability (reversal) was -0.425% (inactive). Besides, the results for the inhibition in assay [7] and in assay [8] were 0.39% (inactive) and -6.33% (inactive), respectively.
